These results are taken from ChEMBL document CHEMBL4028912, “Novel Aryl Substituted Pyrazoles as Small Molecule Inhibitors of Cytochrome P450 CYP121A1: Synthesis and Antimycobacterial Evaluation” (J Med Chem, 2017).

Molecules are shown by their SMILES. In brackets after ≈: the same amount, converted by molar mass. Activity calls are given as the source filed them. No cut-off for these calls is given here.

Assay [1] in a line: Binding affinity to Mycobacterium tuberculosis CYP121A1 expressed in Escherichia coli TG1 (DE3) by UV-visible scanning spectrophotometric analysis. A digest of the protocol:
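Purified CYP121A1 (typically 3–5 μM) in 100 mM KPi, 200 mM KCl, pH 7.85, 0.004% Triton X-100, at 28 °C. Ligand added stepwise from DMSO stocks until no further spectral change. ΔAmax (peak minus trough of difference spectra) was plotted against [ligand] and fitted to a hyperbolic or Hill equation. Triplicate titrations were run and Kd was averaged.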

Assay [2] has as its system Mycobacterium tuberculosis. Nature of the assay: Binding affinity to Mycobacterium tuberculosis CYP121A1 expressed in Escherichia coli TG1 (DE3) assessed as Soret peak shift by UV-visible scanning spectrophotometric analysis. A digest of the protocol:
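Purified CYP121A1 (typically 3–5 μM) titrated at 28 °C in 100 mM KPi, 200 mM KCl, pH 7.85, 0.004% Triton X-100. Ligand added stepwise from DMSO stocks until saturation. Spectra 250–800 nm were recorded. Soret shift was judged from the difference spectra, with a red shift taken as type II.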

Assay [3] has as its system Mycobacterium tuberculosis. In words: Antimycobacterial activity against Mycobacterium tuberculosis H37Rv after 7 days by resazurin microtiter assay. The assay is classed as functional. As to conditions: 168 h. The gist of the method:
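M. tuberculosis H37Rv grown in 7H9 with 10% OADC at 37 °C to mid-log (OD600 0.4–0.6). Inoculum adjusted to McFarland no. 1, diluted 1:20. Compounds from DMSO stocks, final 0.39–100 μg/mL; rifampicin 0.004–1 μg/mL as control. After 7 days at 37 °C, 0.01% resazurin added, read 24 h later by fluorescence (530/590 nm). MIC = lowest concentration giving 90% inhibition.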

`c1ccc(-c2nn(-c3ccccc3)cc2Cn2cncn2)cc1`: the Kd (in general, a measure of binding affinity in units of concentration) in assay [1] worked out at 73.5 µM. The Activity in assay [2] was 416 to 422 nm. For the same compound, the MIC90 (as a rule, an inhibitory concentration at the 90% level, which refers to growth in some studies and to a panel of isolates in others) in assay [3] stood at 50 µg/mL (≈ 166 µM).

Regarding `COc1ccc(-c2nn(-c3ccccc3)cc2Cn2ccnc2)cc1`, the Kd in assay [1] came to 11.4 µM. Besides, the Activity in assay [2] lay within 416 to 421 nm. Further, the MIC90 in assay [3] was found to be 25 µg/mL (≈ 75.7 µM).

The compound `Fc1ccc(-c2nn(-c3ccccc3)cc2Cn2ccnc2)cc1` displayed a Kd in assay [1] of 4.16 µM. Besides, the Activity in assay [2] was in the range of 416 to 424 nm. The compound also registered an MIC90 in assay [3] of 25 µg/mL (≈ 78.5 µM).

For the compound `COc1ccc(-c2nn(-c3ccccc3)cc2C(=O)NCCn2ccnc2)cc1`, in assay [1], the Kd was determined as 314 µM. For the same compound, the Activity in assay [2] fell in the range of 416 to 418 nm. The compound further registered an MIC90 in assay [3] of 100 µg/mL (≈ 258 µM).

`Clc1ccc(-c2nn(-c3ccccc3)cc2Cn2ccnc2)cc1`: in assay [1], the Kd was determined as 7.42 µM. Moreover, the Activity in assay [2] fell in the range of 416 to 422 nm. In assay [3], the MIC90 was determined as 12.5 µg/mL (≈ 37.3 µM).

Regarding `Ic1ccc(-c2nn(-c3ccccc3)cc2Cn2ccnc2)cc1`, the Kd in assay [1] came to 13.6 µM. Besides, in assay [2], the Activity lay within 416 to 422 nm. The compound further gave an MIC90 in assay [3] of 6.25 µg/mL (≈ 14.7 µM).

Turning to `Cc1ccc(-c2nn(-c3ccccc3)cc2Cn2ccnc2)cc1`, the dissociation constant Kd in assay [1] turned out to be 5.36 µM. For the same compound, the Activity in assay [2] was 416 to 422 nm. Moreover, in assay [3], the MIC90 came out at 12.5 µg/mL (≈ 39.8 µM).

For `Clc1ccc(-c2nn(-c3ccccc3)cc2Cn2cncn2)cc1`, the Kd in assay [1] was 83.8 µM. The Activity in assay [2] fell in the range of 416 to 421 nm. Also, the MIC90 in assay [3] worked out at 25 µg/mL (≈ 74.4 µM).

Turning to `O=C(NCCn1ccnc1)c1cn(-c2ccccc2)nc1-c1ccc(Cl)cc1`, the result in assay [2] was inactive. Also, the MIC90 in assay [3] is above 100 µg/mL.

Compound `OC(Cn1cncn1)(Cn1cncn1)c1ccc(F)cc1F` [FLUCONAZOLE] registered an MIC90 in assay [3] above 100 µg/mL.

In assay [1], `c1ccc(-c2nn(-c3ccccc3)cc2Cn2ccnc2)cc1` had a Kd of 2.63 µM. The Activity in assay [2] fell in the range of 416 to 424 nm. Further, the MIC90 in assay [3] is 12.5 µg/mL (≈ 41.6 µM).

In assay [1], `Brc1ccc(-c2nn(-c3ccccc3)cc2Cn2ccnc2)cc1` returned a Kd of 19.5 µM. In addition, in assay [2], the Activity lay in the range of 416 to 420 nm. This compound gave an MIC90 in assay [3] of 6.25 µg/mL (≈ 16.5 µM).

`COc1ccc(-c2nn(-c3ccccc3)cc2Cn2cncn2)cc1` registered a Kd in assay [1] of 96.5 µM. Moreover, the Activity in assay [2] was 416 to 420 nm. In addition, the MIC90 in assay [3] was found to be 25 µg/mL (≈ 75.4 µM).

Take `Ic1ccc(-c2nn(-c3ccccc3)cc2Cn2cncn2)cc1`: in assay [2], the outcome was inactive. The same compound came in with an MIC90 in assay [3] of 50 µg/mL (≈ 117 µM).

Regarding `Cc1ccc(-c2nn(-c3ccccc3)cc2C(=O)NCCn2ccnc2)cc1`, in assay [1], the Kd amounted to 290 µM. The Activity in assay [2] is 416 to 418 nm. Further, the MIC90 in assay [3] is above 100 µg/mL.

Take `N#Cc1ccc(-c2nn(-c3ccccc3)cc2Cn2cncn2)cc1`: in assay [2], the result was inactive. Moreover, the MIC90 in assay [3] was above 100 µg/mL.

`N#Cc1ccc(-c2nn(-c3ccccc3)cc2Cn2ccnc2)cc1` gave a Kd in assay [1] of 45.9 µM. Besides, the Activity in assay [2] is 416 to 418 nm. Moreover, the MIC90 in assay [3] was 100 µg/mL (≈ 307 µM).

On to `Brc1ccc(-c2nn(-c3ccccc3)cc2Cn2cncn2)cc1`, for which the Kd in assay [1] turned out to be 193 µM. Also, the Activity in assay [2] was in the range of 416 to 418 nm. This compound showed an MIC90 in assay [3] of 25 µg/mL (≈ 65.7 µM).

Regarding `Clc1ccccc1C(c1ccccc1)(c1ccccc1)n1ccnc1` [CLOTRIMAZOLE], in assay [3], the MIC90 was 20 µg/mL (≈ 58 µM).

As for `Fc1ccc(-c2nn(-c3ccccc3)cc2Cn2cncn2)cc1`, the dissociation constant Kd in assay [1] was found to be 35.6 µM. The Activity in assay [2] was 416 to 423 nm. The compound also had an MIC90 in assay [3] of 25 µg/mL (≈ 78.3 µM).

With `O=C(NCCn1ccnc1)c1cn(-c2ccccc2)nc1-c1ccc(F)cc1`, in assay [2], the result was inactive. Moreover, the MIC90 in assay [3] was above 100 µg/mL.

In assay [1], `Cc1ccc(-c2nn(-c3ccccc3)cc2Cn2cncn2)cc1` had a Kd of 187 µM. Further, the Activity in assay [2] fell in the range of 416 to 418 nm. Besides, in assay [3], the MIC90 was above 100 µg/mL.

In assay [1], `O=C(NCCn1ccnc1)c1cn(-c2ccccc2)nc1-c1ccccc1` gave a Kd of 394 µM. The Activity in assay [2] fell in the range of 416 to 418 nm. Besides, the MIC90 in assay [3] is above 100 µg/mL.
